Assay results as given in ChEMBL document CHEMBL1138840, “Discovery of positive allosteric modulators for the metabotropic glutamate receptor subtype 5 from a series of N-(1,3-diphenyl-1H- pyrazol-5-yl)benzamides that potentiate receptor function in vivo” (J Med Chem, 2004).
pEC50: −log10 of the molar value.

What was measured:
[1] = biological target: T1, Metabotropic glutamate receptor 5 (Homo sapiens, UniProt P41594); experiment: Fold potentiation in CHO cells overexpressing human metabotropic glutamate receptor 5; type: functional, cell-based
How it was run: (§1)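 FLIPR calcium assay in CHO cells transfected with human or rat mGluR5. Compound added with a low glutamate concentration (300 nM), measuring increase in response; compound alone (up to 100 µM) checked for agonist activity.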
Target sequence in this assay (P41594 21-1212 limits assumed): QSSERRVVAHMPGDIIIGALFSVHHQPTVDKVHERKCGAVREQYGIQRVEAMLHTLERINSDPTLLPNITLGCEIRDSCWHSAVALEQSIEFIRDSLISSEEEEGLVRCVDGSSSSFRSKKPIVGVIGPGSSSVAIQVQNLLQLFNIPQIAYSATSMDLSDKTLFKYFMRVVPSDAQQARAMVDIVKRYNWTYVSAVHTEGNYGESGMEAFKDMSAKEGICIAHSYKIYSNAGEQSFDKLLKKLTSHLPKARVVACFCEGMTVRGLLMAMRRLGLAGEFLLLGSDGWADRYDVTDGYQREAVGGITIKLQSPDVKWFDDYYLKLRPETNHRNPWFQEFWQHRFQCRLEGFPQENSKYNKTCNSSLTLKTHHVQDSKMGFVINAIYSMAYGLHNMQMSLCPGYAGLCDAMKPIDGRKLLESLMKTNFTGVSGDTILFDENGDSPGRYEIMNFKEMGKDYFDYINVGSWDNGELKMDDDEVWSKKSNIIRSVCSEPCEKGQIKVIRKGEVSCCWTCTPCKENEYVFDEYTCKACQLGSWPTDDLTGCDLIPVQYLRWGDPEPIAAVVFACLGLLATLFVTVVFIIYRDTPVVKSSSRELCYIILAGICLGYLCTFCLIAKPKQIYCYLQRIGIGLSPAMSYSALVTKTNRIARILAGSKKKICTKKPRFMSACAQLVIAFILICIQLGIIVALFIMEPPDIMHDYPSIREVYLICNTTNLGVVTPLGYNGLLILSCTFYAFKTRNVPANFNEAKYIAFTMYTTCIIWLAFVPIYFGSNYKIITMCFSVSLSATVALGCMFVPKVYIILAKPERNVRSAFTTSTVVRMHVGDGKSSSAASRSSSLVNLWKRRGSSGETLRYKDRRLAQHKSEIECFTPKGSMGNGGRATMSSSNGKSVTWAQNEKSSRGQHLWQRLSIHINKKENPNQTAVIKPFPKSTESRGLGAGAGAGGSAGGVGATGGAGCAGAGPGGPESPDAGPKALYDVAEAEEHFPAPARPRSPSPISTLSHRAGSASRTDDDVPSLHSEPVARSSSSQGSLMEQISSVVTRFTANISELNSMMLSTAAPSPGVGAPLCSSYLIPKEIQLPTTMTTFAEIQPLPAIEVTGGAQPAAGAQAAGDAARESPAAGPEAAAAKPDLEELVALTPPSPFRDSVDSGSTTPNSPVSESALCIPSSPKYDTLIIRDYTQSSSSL

[2] = biological target: Metabotropic glutamate receptor 5 (Rattus norvegicus, UniProt P31424); experiment: Effective concentration against metabotropic glutamate receptor 5 of rat; how it was run: as §1
[3] = biological target: T1, Metabotropic glutamate receptor 5; experiment: Effective concentration against metabotropic glutamate receptor 5 of human transfected into CHO cells; type: cell-based; how it was run: as §1
Target sequence in this assay (P41594 whole entry): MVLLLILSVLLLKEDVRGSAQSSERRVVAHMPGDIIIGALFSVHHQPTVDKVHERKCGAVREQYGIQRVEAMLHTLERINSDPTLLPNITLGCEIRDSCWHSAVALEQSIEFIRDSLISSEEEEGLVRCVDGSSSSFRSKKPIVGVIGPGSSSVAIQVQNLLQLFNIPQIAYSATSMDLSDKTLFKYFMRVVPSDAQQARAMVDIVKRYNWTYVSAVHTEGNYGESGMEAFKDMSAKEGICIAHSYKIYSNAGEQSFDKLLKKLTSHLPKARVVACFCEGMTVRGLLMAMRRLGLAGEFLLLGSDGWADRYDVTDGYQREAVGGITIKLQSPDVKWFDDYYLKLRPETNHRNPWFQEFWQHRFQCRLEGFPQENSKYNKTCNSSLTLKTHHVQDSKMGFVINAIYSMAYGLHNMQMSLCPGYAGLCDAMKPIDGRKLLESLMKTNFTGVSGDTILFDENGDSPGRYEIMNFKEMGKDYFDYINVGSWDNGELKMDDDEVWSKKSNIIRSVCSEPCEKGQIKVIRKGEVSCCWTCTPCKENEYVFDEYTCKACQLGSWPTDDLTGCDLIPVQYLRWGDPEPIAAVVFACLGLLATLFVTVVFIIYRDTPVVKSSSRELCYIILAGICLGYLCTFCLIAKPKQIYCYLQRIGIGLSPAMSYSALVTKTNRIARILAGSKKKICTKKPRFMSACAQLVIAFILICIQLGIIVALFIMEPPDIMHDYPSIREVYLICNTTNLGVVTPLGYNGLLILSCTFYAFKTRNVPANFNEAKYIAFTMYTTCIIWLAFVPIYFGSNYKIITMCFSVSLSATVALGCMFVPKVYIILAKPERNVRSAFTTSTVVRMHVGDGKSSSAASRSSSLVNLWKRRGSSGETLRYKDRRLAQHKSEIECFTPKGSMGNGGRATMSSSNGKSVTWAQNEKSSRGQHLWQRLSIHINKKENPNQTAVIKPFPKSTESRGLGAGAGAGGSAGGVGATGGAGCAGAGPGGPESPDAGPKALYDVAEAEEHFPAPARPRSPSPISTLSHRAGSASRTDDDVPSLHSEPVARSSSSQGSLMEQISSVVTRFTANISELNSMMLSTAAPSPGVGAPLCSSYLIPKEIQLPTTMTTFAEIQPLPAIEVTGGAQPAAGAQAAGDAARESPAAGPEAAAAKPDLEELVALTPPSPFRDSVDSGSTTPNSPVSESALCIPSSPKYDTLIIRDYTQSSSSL

[4] = biological target: Metabotropic glutamate receptor 5 (Rattus norvegicus) (UniProt P31424); experiment: Fold potentiation towards rat metabotropic glutamate receptor 5; type: functional; how it was run: as §1
Metabotropic glutamate receptor 5 (Rattus norvegicus), sequence (P31424 21-1203 limits assumed): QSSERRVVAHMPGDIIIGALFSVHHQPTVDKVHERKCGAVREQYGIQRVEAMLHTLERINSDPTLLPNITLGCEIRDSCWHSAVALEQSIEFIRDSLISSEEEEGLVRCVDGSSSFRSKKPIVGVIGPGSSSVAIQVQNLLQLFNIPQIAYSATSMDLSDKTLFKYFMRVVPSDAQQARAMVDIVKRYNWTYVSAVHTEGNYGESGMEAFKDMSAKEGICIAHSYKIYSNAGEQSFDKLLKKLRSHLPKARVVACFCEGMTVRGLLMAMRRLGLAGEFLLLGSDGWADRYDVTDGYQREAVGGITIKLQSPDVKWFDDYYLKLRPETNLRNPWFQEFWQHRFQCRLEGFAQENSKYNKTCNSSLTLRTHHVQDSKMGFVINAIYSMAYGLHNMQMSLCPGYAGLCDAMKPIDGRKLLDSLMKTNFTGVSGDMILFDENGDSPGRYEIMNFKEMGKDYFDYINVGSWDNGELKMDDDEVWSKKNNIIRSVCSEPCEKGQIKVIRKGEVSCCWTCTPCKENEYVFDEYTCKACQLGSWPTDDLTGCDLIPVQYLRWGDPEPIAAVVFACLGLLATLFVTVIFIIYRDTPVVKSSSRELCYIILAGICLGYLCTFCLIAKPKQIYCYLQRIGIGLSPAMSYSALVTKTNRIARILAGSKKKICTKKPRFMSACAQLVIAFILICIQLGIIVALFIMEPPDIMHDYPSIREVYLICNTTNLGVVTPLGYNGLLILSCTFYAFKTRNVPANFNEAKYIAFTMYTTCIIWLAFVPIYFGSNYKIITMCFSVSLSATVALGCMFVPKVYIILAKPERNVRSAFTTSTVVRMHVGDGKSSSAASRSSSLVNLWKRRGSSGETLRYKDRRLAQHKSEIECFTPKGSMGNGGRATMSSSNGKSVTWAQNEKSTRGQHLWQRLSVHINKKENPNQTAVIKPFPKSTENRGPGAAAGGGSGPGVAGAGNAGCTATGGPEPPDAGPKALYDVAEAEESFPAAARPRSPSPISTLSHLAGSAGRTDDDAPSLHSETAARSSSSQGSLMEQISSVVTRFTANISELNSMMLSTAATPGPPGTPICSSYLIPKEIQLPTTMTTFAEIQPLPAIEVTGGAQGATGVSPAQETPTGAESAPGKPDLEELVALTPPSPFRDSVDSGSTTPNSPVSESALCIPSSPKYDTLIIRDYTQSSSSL

Metabotropic glutamate receptor 5 (Rattus norvegicus, UniProt P31424), sequence (P31424 whole entry): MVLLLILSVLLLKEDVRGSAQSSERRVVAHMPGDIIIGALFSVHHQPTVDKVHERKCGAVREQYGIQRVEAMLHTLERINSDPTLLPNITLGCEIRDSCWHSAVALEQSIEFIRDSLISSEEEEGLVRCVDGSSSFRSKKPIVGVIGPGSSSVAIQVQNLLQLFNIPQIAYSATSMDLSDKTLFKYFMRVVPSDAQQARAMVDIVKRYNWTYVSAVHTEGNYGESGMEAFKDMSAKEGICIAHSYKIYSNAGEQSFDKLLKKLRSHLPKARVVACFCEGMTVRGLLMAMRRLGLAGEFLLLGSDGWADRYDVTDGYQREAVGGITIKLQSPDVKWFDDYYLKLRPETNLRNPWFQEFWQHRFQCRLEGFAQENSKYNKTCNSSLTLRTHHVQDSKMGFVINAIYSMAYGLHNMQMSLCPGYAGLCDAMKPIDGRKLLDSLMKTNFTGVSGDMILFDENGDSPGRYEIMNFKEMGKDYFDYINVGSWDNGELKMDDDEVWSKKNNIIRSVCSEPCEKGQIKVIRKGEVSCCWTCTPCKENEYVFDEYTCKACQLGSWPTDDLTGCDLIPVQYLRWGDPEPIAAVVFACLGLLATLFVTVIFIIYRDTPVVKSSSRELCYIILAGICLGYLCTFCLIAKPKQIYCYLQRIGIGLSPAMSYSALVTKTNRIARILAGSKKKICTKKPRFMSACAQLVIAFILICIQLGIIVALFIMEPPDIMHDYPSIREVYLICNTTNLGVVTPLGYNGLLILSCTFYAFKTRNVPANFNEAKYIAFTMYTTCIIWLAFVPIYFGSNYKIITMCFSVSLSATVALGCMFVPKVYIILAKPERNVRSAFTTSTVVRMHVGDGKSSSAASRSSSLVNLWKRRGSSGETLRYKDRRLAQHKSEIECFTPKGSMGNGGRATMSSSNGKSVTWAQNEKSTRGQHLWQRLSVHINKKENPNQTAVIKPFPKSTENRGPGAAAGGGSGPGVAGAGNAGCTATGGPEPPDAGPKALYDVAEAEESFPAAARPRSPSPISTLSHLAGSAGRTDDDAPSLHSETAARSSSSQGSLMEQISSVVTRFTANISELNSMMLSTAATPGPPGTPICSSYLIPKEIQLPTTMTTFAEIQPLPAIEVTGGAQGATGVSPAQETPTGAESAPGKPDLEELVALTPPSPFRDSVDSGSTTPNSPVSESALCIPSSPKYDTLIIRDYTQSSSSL

Row | Potentiation [1] | pEC50 [2] | pEC50 [3] | Potentiation [4] | SMILES
1 | 5 | 7.00 | 7.70 | 4.9 | O=C(Nc1cc(-c2ccccc2)nn1-c1ccccc1)c1ccc(Cl)cc1
2 | 6.4 | 7.00 | 7.12 | 6.3 | O=C(Nc1cc(-c2ccccc2)nn1-c1ccccc1)c1ccccc1F
3 | 4 | – | – | 4.3 | N#Cc1cccc(C(=O)Nc2cc(-c3ccccc3)nn2-c2ccccc2)c1
4 | 3 | – | 8.63 | – | Fc1cccc(/C=N/N=C/c2cccc(F)c2)c1
5 | 5 | 6.52 | 7.40 | 5 | O=C(Nc1cc(-c2ccccc2)nn1-c1ccccc1)c1ccccc1
6 | 3.6 | 6.23 | 6.54 | 8 | O=C(Nc1cc(-c2ccccc2)nn1-c1ccccc1)c1ccccn1
7 | 6 | – | 6.13 | – | O=C(Nc1ccc(Br)cc1CN1C(=O)c2ccccc2C1=O)c1ccccn1
8 | 4.3 | 6.40 | 6.70 | 4.8 | O=C(Nc1cc(-c2ccccc2)nn1-c1ccccc1)c1cnccn1
9 | 3.7 | – | 5.60 | – | O=C(Nc1cc(-c2ccccc2)nn1-c1ccccc1)c1ccccc1Cl
10 | 9 | 7.40 | 7.52 | 10.9 | Cc1ccc(C(=O)Nc2cc(-c3ccccc3)nn2-c2ccccc2)cc1
11 | 7 | – | – | – | O=C(Nc1ccc(Cl)cc1CN1C(=O)c2ccccc2C1=O)c1ccccc1O
12 | 5.4 | 6.70 | 7.40 | 3.3 | O=C(Nc1cc(-c2ccccc2)nn1-c1ccccc1)c1cccc(Cl)c1
13 | 2.6 | 7.70 | 8.00 | 6.4 | O=C(Nc1cc(-c2ccccc2)nn1-c1ccccc1)c1ccc(F)c(F)c1
14 | 2.9 | 6.40 | 6.70 | 5.3 | O=C(Nc1cc(-c2ccccc2)nn1-c1ccccc1)c1cccs1
15 | 0.9 | < 5.00 | < 5.00 | 0.9 | O=C(Nc1cc(-c2ccccc2)nn1-c1ccccc1)c1ccccc1O
16 | 7 | – | 6.61 | – | O=C(Nc1ccc(Cl)cc1CN1C(=O)c2ccccc2C1=O)c1ccccn1
17 | 5.2 | 7.70 | 7.72 | 6.8 | O=C(Nc1cc(-c2ccccc2)nn1-c1ccccc1)c1ccc(C(F)(F)F)cc1
18 | 9 | 7.00 | 7.05 | 9.4 | Cc1cccc(C(=O)Nc2cc(-c3ccccc3)nn2-c2ccccc2)c1
19 | 2.5 | 5.54 | 5.74 | 3.7 | O=C(Nc1cc(-c2ccccc2)nn1-c1ccccc1)c1ccsc1
20 | 2.6 | 7.19 | 7.70 | 7.7 | O=C(Nc1cc(-c2ccccc2)nn1-c1ccccc1)c1cccc(F)c1
21 | 2.9 | 7.30 | 7.52 | 8 | O=C(Nc1cc(-c2ccccc2)nn1-c1ccccc1)c1ccc(F)cc1
22 | 0.9 | – | < 5.00 | – | Cc1ccccc1C(=O)Nc1cc(-c2ccccc2)nn1-c1ccccc1
